Columns and labels:
Assay type in all cases: functional
[1] = tested on: Liposcelis bostrychophila; test: Insecticidal activity against adult Liposcelis bostrychophila (booklice) assessed as repellent activity at 6.4 nL/cm2 after 4 hr
Summary of the method: (§1)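 Adult booklice, about 2 weeks old, from dark cultures at 28–30 °C and 70–80% RH on milk powder/active yeast/flour (1:1:1). Half of a 6 cm filter paper received 150 μL of sample in acetone; the other half received acetone; both were air-dried. Papers were placed in Fluon-coated 6 cm Petri dishes. Insects on each half were counted at 2 and 4 h. PR = (Nc−Nt)/(Nc+Nt)×100. Five replicates, repeated three times.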

[2] = tested on: Liposcelis bostrychophila; test: Insecticidal activity against adult Liposcelis bostrychophila (booklice) assessed as repellent activity at 6.4 nL/cm2 after 2 hr; summary of the method: as §1
Tribolium castaneum [3] = test: Insecticidal activity against adult Tribolium castaneum (red flour beetle) assessed as repellent activity at 16 nL/cm2 after 2 hr
Summary of the method: (§2)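 Adult T. castaneum, about 2 weeks old, reared on wheat flour plus yeast (10:1, w/w) in the dark at 28–30 °C and 70–80% RH. In Fluon-coated 9 cm dishes, half of a 9 cm filter paper received 500 μL of acetone solution and the other half received acetone, then both were air-dried. Insects on each half were counted at 2 and 4 h. Percent repellency was computed from the counts. Five replicates, three runs.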

Tribolium castaneum [4] = test: Insecticidal activity against adult Tribolium castaneum (red flour beetle) assessed as repellent activity at 0.016 nL/cm2 after 4 hr; summary of the method: as §2
Tribolium castaneum [5] = test: Insecticidal activity against adult Tribolium castaneum (red flour beetle) assessed as repellent activity at 1.6 nL/cm2 after 4 hr; summary of the method: as §2
[6] = tested on: Liposcelis bostrychophila; test: Insecticidal activity against adult Liposcelis bostrychophila (booklice) assessed as repellent activity at 3.2 nL/cm2 after 4 hr; summary of the method: as §1
[7] = tested on: Liposcelis bostrychophila; test: Insecticidal activity against adult Liposcelis bostrychophila (booklice) assessed as repellent activity at 13 nL/cm2 after 4 hr; summary of the method: as §1
[8] = tested on: Liposcelis bostrychophila; test: Insecticidal activity against adult Liposcelis bostrychophila (booklice) assessed as repellent activity at 26 nL/cm2 after 4 hr; summary of the method: as §1
[9] = tested on: Liposcelis bostrychophila; test: Insecticidal activity against adult Liposcelis bostrychophila (booklice) assessed as repellent activity at 26 nL/cm2 after 2 hr; summary of the method: as §1
[10] = tested on: Liposcelis bostrychophila; test: Insecticidal activity against adult Liposcelis bostrychophila (booklice) assessed as repellent activity at 1.6 nL/cm2 after 2 hr; summary of the method: as §1
Tribolium castaneum [11] = test: Insecticidal activity against adult Tribolium castaneum (red flour beetle) assessed as repellent activity at 0.16 nL/cm2 after 2 hr; summary of the method: as §2
Tribolium castaneum [12] = test: Insecticidal activity against adult Tribolium castaneum (red flour beetle) assessed as repellent activity at 0.0016 nL/cm2 after 2 hr; summary of the method: as §2
Tribolium castaneum [13] = test: Insecticidal activity against adult Tribolium castaneum (red flour beetle) assessed as repellent activity at 0.0016 nL/cm2 after 4 hr; summary of the method: as §2
[14] = tested on: Liposcelis bostrychophila; test: Insecticidal activity against adult Liposcelis bostrychophila (booklice) assessed as repellent activity at 1.6 nL/cm2 after 4 hr; summary of the method: as §1
Tribolium castaneum [15] = test: Insecticidal activity against adult Tribolium castaneum (red flour beetle) assessed as repellent activity at 0.16 nL/cm2 after 4 hr; summary of the method: as §2
Tribolium castaneum [16] = test: Insecticidal activity against adult Tribolium castaneum (red flour beetle) assessed as repellent activity at 16 nL/cm2 after 4 hr; summary of the method: as §2
Tribolium castaneum [17] = test: Insecticidal activity against adult Tribolium castaneum (red flour beetle) assessed as repellent activity at 0.016 nL/cm2 after 2 hr; summary of the method: as §2
[18] = tested on: Liposcelis bostrychophila; test: Insecticidal activity against adult Liposcelis bostrychophila (booklice) assessed as repellent activity at 3.2 nL/cm2 after 2 hr; summary of the method: as §1
[19] = tested on: Liposcelis bostrychophila; test: Insecticidal activity against adult Liposcelis bostrychophila (booklice) assessed as repellent activity at 13 nL/cm2 after 2 hr; summary of the method: as §1
Tribolium castaneum [20] = test: Insecticidal activity against adult Tribolium castaneum (red flour beetle) assessed as repellent activity at 1.6 nL/cm2 after 2 hr; summary of the method: as §2

| Structure (SMILES) | Repellency [1] [%] | Repellency [2] [%] | Repellency (Tribolium castaneum [3]) [%] | Repellency (Tribolium castaneum [4]) [%] | Repellency (Tribolium castaneum [5]) [%] | Repellency [6] [%] | Repellency [7] [%] | Repellency [8] [%] | Repellency [9] [%] | Repellency [10] [%] | Repellency (Tribolium castaneum [11]) [%] | Repellency (Tribolium castaneum [12]) [%] | Repellency (Tribolium castaneum [13]) [%] | Repellency [14] [%] | Repellency (Tribolium castaneum [15]) [%] | Repellency (Tribolium castaneum [16]) [%] | Repellency (Tribolium castaneum [17]) [%] | Repellency [18] [%] | Repellency [19] [%] | Repellency (Tribolium castaneum [20]) [%] |
| --- | --- | --- | --- | --- | --- | --- | --- | --- | --- | --- | --- | --- | --- | --- | --- | --- | --- | --- | --- | --- |
| CC(C)=CCC[C@@H](C)CCO [(+)-CITRONELLOL] | 64 | 66 | 88 | 48 | 75 | 44 | 76 | 82 | 96 | 28 | 64 | 40 | 36 | 32 | 66 | 96 | 44 | 52 | 66 | 82.5 |
| CC(C)=CCC[C@@H](C)CC=O [CITRONELLAL] | 6 | 20 | 16 | -16 | -16 | 12 | 4 | 34 | 36 | -10 | 10 | -20 | 0 | -10 | 6 | -4 | 4 | -4 | -10 | -12 |
| C=C(C)[C@H]1CC=C(C)CC1 [D-LIMONENE] | -18 | -20 | 20 | -36 | -44 | -22 | 30 | 40 | 36 | -6 | 2 | 20 | 12 | -4 | 8 | -4 | -36 | -10 | -4 | -22 |
| CCN(CC)C(=O)c1cccc(C)c1 [DIETHYLTOLUAMIDE] | 92 | 84 | 92 | -4 | -12 | 64 | 94 | 94 | 96 | 46 | 0 | -34 | -46 | 42 | -16 | 90 | 0 | 82 | 100 | 6 |
| CC(C)=CCC/C(C)=C/CO [GERANIOL] | 96 | 90 | 96 | -10 | 60 | 74 | 82.5 | 92 | 86 | 42 | 14 | -10 | -14 | 44 | 14 | 86 | -12 | 84 | 95 | 58 |

Reference: ChEMBL document CHEMBL3044618, “Repellent constituents of essential oil of Cymbopogon distans aerial parts against two stored-product insects” (2011)
